Laboratory results from PubChem BioAssay.
Results filed as inconclusive are left out.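 Rule for the calls, unless noted: active = viability increase at or above a cutoff of the median across tested compounds plus 3 SD (cut at about 8.5% in these data, passing the limit was not always enough); inconclusive = some gains above the cutoff, reason not given; inactive = the rest.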

What was measured:
[1] = OD615 S. cerevisiae growth inhibition, permissive medium, pilot counter-assay, permissive growth control for S. cerevisiae lifespan shortening project (AID 705;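 active = growth inhibition above 25% in both replicates, a cutoff set 3 SD above the mean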); conditions: OD615, 24 h, at 10 µM, stronger effect = higher value
Procedure, shortened: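 Test system: Saccharomyces cerevisiae strain carrying genetically modified DeaD replicative-lifespan system; buffer or medium: SC raffinose/galactose permissive medium; dosing: one dose 10 µM, DMSO 0.25% final; times: 24 h exposure, 30 °C; measured by: OD at 615 nm; read-out basis: growth inhibition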

[2] = Restrictive medium S. cerevisiae growth inhibition, OD615, pilot screen of yeast lifespan reduction project, restrictive growth control (AID 706;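 active = growth inhibition above a set limit, 3 SD over mean compound inhibition, in both replicates, cut at about 43% in these data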;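 note: modified DeaD lifespan yeast strain shifted to restrictive glucose medium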); conditions: OD615, 48 h, at 10 µM, stronger effect = higher value
Procedure, shortened: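 material = engineered S. cerevisiae DeaD strain | buffer or medium = glucose-based CSMM-D restrictive medium | dosing = one concentration, 10 µM final, 0.25% DMSO | schedule = 4 h pre-growth plus 48 h compound exposure, 30 °C | detection = OD615 absorbance reading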

[3] = viability gain of MRP-1-high H69AR cells under doxorubicin, pilot screen, MRP-1 activator project, CellTiter-Glo, duplicate (AID 807); conditions: H69AR viability with doxorubicin, CellTiter-Glo luminescence; at 10 µM; stronger effect = higher value;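 note: compound pretreatment 18-22 h then 72 h combined with doxorubicin; 0% = doxorubicin alone and 100% = vehicle without doxorubicin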
[4] = growth suppression of PTEN-deleted HCT116, pilot screen, cell-based, HCT116 clonal line, CellTiter-Glo (AID 824;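 active = viability at or below 27.92% in each of two runs, the all-compound median minus 4 SD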;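 note: 0% = 20 µM Hyamine control and 100% = vehicle cell control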); conditions: 60 h, at 10 µM, stronger effect = lower value
[5] = inhibitors of the yeast RAM network, pilot screen, dse1pr::URA3 reporter, 5-FOA selection (AID 869;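 active = inhibition over a set limit, the all-compound mean plus 3 SD, in both replicate runs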;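 note: 0% = DMSO wells with no growth and 100% = 10 µM 1-NA-PP1 with full growth; RAM network block rescues cells from 5-FOA so hits raise OD615 growth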); conditions: S. cerevisiae dse1pr::URA3 5-FOA growth, OD615, 2 d; at 10 µM; stronger effect = higher value; strain carries analog-sensitive mutant Cbk1 kinase
[6] = RAM signaling pathway blockade in yeast – S. cerevisiae, Pdr1DBD-CYC8 efflux-inhibited sensitized strain, primary screen (AID 1298;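 active = RAM network inhibition above 8.4% in each of two replicates, 3 SD over the compound average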;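 note: 0% = DMSO untreated cells without growth and 100% = 10 µM 1-NA-PP1 full growth; higher means more yeast growth rescued from 5-FOA killing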); conditions: S. cerevisiae cbk1-as DSE1-URA3 strain, 5-FOA growth OD615, 2 d; at 50 µM; stronger effect = higher value

COc1cc2c(cc1OC)C(c1cccs1)NCC2 (stereo not given)
inactive: growth inhibition [1] -10.4% | growth inhibition [2] -8.06% | viability increase [3] -3.87% | viability [4] 92.6% | inhibition [5] 0.41% | RAM network inhibition [6] 4.46%

COc1ccc(CCNC(=O)CN(c2ccc(OC)c(OC)c2)S(C)(=O)=O)cc1OC
inactive: growth inhibition [1] -1.96% | growth inhibition [2] -7.65% | viability increase [3] 0.32% | viability [4] 106% | inhibition [5] 0.98% | RAM network inhibition [6] 1.49%

Cc1onc(-c2ccccc2)c1C(=O)Nc1ccc2c(C)cc(=O)oc2c1
inactive: growth inhibition [1] -3.97% | growth inhibition [2] -0.655% | viability increase [3] -2.9% | viability [4] 103% | inhibition [5] 3.31% | RAM network inhibition [6] 2.2%

c1cncc(CNc2nc(N3CCOCC3)nc(N3CCOCC3)n2)c1
inactive: growth inhibition [1] -10.4% | growth inhibition [2] 1.83% | viability increase [3] -2.97% | viability [4] 91.8% | inhibition [5] 1.27% | RAM network inhibition [6] 1.95%

NS(=O)(=O)c1ccc(NC(=O)COC(=O)CCNC(=O)NC23CC4CC(CC(C4)C2)C3)cc1
inactive: growth inhibition [1] -10.4% | growth inhibition [2] -4.2% | viability increase [3] 0.2% | viability [4] 98.6% | inhibition [5] 0.55% | RAM network inhibition [6] 3.28%
